Measurements: ChEMBL document CHEMBL1157808, “Synthesis and biological evaluation of phenolic 4,5-dihydroisoxazoles and 3-hydroxy ketones as estrogen receptor alpha and beta agonists” (Bioorg Med Chem, 2010)

Legend:
[1] = target: T1, Estrogen receptor (Homo sapiens) (UniProt P03372); test: Agonist activity at ERalpha expressed in HEK293 cells at 10 uM after 24 hrs by luciferase reporter gene assay relative to 3,17-beta-estradiol; format: functional, cell-based
T1 sequence (whole entry): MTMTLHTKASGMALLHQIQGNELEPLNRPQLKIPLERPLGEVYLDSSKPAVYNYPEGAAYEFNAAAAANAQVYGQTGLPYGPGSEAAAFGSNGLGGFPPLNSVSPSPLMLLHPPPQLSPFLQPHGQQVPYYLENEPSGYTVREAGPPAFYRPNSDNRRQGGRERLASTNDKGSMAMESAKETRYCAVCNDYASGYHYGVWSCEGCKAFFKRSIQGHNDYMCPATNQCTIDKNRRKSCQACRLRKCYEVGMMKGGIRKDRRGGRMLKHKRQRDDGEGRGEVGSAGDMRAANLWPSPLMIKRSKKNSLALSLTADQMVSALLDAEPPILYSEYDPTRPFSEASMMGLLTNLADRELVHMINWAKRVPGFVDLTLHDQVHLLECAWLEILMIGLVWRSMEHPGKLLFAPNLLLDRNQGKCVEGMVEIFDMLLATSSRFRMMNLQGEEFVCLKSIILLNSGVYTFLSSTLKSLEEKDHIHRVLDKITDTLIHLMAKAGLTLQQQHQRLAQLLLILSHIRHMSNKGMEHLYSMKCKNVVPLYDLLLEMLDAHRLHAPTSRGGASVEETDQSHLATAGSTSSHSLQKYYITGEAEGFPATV
How it was run: (§1)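 HEK293 cells (no endogenous ER) in phenol-free DMEM with 5% delipidated FBS were transfected for 4 h with 5 ng ERα or ERβ expression vector, 75 ng pERE2TATA-LUC reporter and 20 ng pCMVβ. Cells then received 10 μM compound, 10 nM E2 or vehicle (0.1% v/v) for 24 h. Luciferase was normalized to β-galactosidase and expressed as 100% × (test − vehicle)/(E2 − vehicle). Values are means of at least three independent transfections.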

[2] = target: Estrogen receptor beta (Homo sapiens) (UniProt Q92731); test: Agonist activity at ERbeta expressed in HEK293 cells at 10 uM after 24 hrs by luciferase reporter gene assay relative to 3,17-beta-estradiol; format: functional, cell-based; how it was run: as §1
Sequence of Estrogen receptor beta (Homo sapiens) (Q92731 whole entry): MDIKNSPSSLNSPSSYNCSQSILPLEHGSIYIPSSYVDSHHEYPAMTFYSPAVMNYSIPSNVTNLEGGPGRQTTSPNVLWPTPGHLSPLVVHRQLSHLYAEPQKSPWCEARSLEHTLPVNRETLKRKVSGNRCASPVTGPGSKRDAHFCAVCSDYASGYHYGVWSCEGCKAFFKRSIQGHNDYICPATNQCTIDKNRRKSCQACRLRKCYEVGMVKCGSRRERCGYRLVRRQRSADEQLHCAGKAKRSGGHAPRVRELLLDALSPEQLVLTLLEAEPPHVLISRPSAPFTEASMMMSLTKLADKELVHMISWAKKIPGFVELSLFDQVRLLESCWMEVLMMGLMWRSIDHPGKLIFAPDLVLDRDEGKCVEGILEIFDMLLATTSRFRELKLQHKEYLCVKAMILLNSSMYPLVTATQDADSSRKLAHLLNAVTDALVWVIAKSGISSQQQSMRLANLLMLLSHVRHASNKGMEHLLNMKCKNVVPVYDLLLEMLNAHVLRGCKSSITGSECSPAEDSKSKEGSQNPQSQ

Homo sapiens = species: Homo sapiens; test: Selectivity ratio of relative binding affinity for human ERalpha to relative binding affinity for human ERbeta
How it was run: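 COS-1 cells in DMEM with 10% delipidated FBS were transfected for 24 h with human ERα or ERβ vector (pSG5-hERα/β). Cells were washed, lysed in 0.5 M NaOH at 56 °C for 15 min and counted by scintillation, with nonspecific binding subtracted.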

Activity [1]	Activity [2]	Ratio (Homo sapiens)	SMILES
105%	42.4%	–	Oc1ccc(CC2CC(CCc3ccccc3)=NO2)cc1 (stereo not given)
11.1%	-2.4%	–	Oc1ccccc1CCC1=NOC(Cc2ccc(F)cc2)C1 (stereo not given)
43.9%	-0.4%	–	c1ccc(CCC2=NOC(CCc3ccccc3)C2)cc1 (stereo not given)
28.1%	5.1%	–	c1ccc(CCCC2=NOC(Cc3ccccc3)C2)cc1 (stereo not given)
90.9%	103%	8	CC(O)(CC(=O)CCCc1ccc(O)cc1)c1ccccc1 (racemic)
52.1%	38.4%	–	CC(O)(CC(=O)CCc1ccccc1)c1ccccc1 (racemic)
0.5%	-0.6%	–	O=C(CCCc1ccc(O)c(O)c1)CC(O)Cc1ccc(O)cc1 (racemic)
45.2%	5.1%	–	O=C(CCc1ccccc1O)CC(O)Cc1ccccc1 (racemic)
59.3%	28.2%	5	O=C(CCCc1ccccc1)CC(O)c1ccccc1 (single isomer, unassigned)
4.5%	4.2%	–	Oc1ccccc1CCC1=NOC(CCc2ccccc2)C1 (single isomer, unassigned)
11.2%	8.1%	–	c1ccc(CCC2=NOC(c3ccccc3)C2)cc1 (single isomer, unassigned)
24.3%	41.5%	0.5	Oc1ccc(CCC2=NOC(Cc3ccccc3)C2)cc1 (single isomer, unassigned; 3b)
7.1%	-2.9%	–	CC1(c2ccccc2)CC(CCc2cccc(O)c2)=NO1 (single isomer, unassigned; 38b)
39.7%	18%	–	CC1(c2ccccc2)CC(CCc2ccc(O)cc2)=NO1 (single isomer, unassigned; 39a)
21.8%	2.6%	–	Oc1ccccc1CCC1=NOC(CCc2ccccc2)C1 (stereo in doubt; 16b)
154%	78.2%	–	Oc1ccc(CCCC2=NOC(Cc3ccccc3)C2)cc1 (stereo in doubt; 24a)
14.4%	-0.9%	–	Oc1ccc(CCCC2=NOC(Cc3ccc(O)cc3)C2)cc1 (stereo in doubt; 26a)
27.6%	7.2%	–	Oc1ccc(CCCC2=NOC(c3cccc(O)c3)C2)cc1 (stereo in doubt; 47b)
–	–	0.7	O=C(CCCc1ccccc1)CC(O)c1ccccc1 (stereo in doubt; 48a)

The remaining lines, values behind:

SMILES	Activity [1]	Activity [2]	Ratio (Homo sapiens)
CC(O)(CC(=O)CCCc1ccccc1)c1ccccc1 (racemic)	83.3%	15.1%	2
CC(O)(CC(=O)CCc1ccc(O)cc1)c1ccccc1 (racemic)	80.3%	116%	–
CC1(c2ccccc2)CC(CCCc2ccccc2)=NO1 (racemic)	69.5%	15.5%	1.5
O=C(CCCc1ccc(O)c(O)c1)CC(O)Cc1ccccc1 (racemic)	-0.5%	-0.8%	–
O=C(CCCc1ccc(O)cc1)CC(O)Cc1ccccc1 (racemic)	105%	82.3%	11
O=C(CCCc1ccccc1)CC(O)Cc1ccc(O)cc1 (racemic)	16%	2.4%	–
O=C(CCc1ccc(O)cc1)CC(O)CCc1ccccc1 (racemic)	46.8%	10.1%	0.3
O=C(CCc1ccc(O)cc1)CC(O)Cc1ccc(F)cc1 (racemic)	28.6%	21.2%	–
O=C(CCc1ccc(O)cc1)CC(O)Cc1ccccc1 (racemic)	55%	107%	0.2
O=C(CCc1cccc(O)c1)CC(O)CCc1ccccc1 (racemic)	87.3%	48.1%	106
O=C(CCc1ccccc1)CC(O)Cc1ccc(O)cc1 (racemic)	51.4%	6.1%	–
O=C(CCc1ccccc1O)CC(O)CCc1ccccc1 (racemic)	4%	1.1%	–
O=C(CCc1ccccc1O)CC(O)Cc1ccc(F)cc1 (racemic)	21.6%	11.1%	–
Fc1ccc(CC2CC(CCc3ccccc3)=NO2)cc1 (single isomer, unassigned)	28.9%	7.4%	–
O=C(CCCc1ccc(O)cc1)CC(O)c1cccc(O)c1 (single isomer, unassigned)	49.3%	43.5%	–
O=C(CCc1ccccc1)CC(O)c1ccccc1 (single isomer, unassigned)	25.3%	2.8%	–
Oc1ccc(CCC2=NOC(CCc3ccccc3)C2)cc1 (single isomer, unassigned)	62.8%	15.4%	–
Oc1ccc(CCC2=NOC(Cc3ccc(F)cc3)C2)cc1 (single isomer, unassigned)	5.7%	4.4%	–
Oc1ccc(CCCC2=NOC(Cc3ccc(O)cc3)C2)cc1 (single isomer, unassigned)	13.6%	10.6%	–
Oc1ccc(CCCC2=NOC(Cc3ccccc3)C2)cc1 (single isomer, unassigned)	75.1%	19.8%	–
Oc1ccc(CCCC2=NOC(c3cccc(O)c3)C2)cc1 (single isomer, unassigned)	32.9%	-0.9%	–
Oc1cccc(CCC2=NOC(CCc3ccccc3)C2)c1 (single isomer, unassigned)	3%	3.6%	–

SMILES	Activity [1]	Activity [2]	Ratio (Homo sapiens)
Oc1ccccc1CCC1=NOC(Cc2ccccc2)C1 (single isomer, unassigned)	39.7%	30.5%	–
c1ccc(CCC2=NOC(Cc3ccccc3)C2)cc1 (single isomer, unassigned)	38.2%	1.3%	–
Oc1ccc(CCC2=NOC(Cc3ccccc3)C2)cc1 (single isomer, unassigned; 3a)	–	–	6
Oc1ccc(CC2CC(CCCc3ccccc3)=NO2)cc1 (single isomer, unassigned; 25a)	67.1%	4.7%	–
Oc1ccc(CC2CC(CCCc3ccccc3)=NO2)cc1 (single isomer, unassigned; 25b)	97.2%	17%	–
Oc1ccc(CCCC2=NOC(Cc3ccccc3)C2)cc1O (single isomer, unassigned; 27a)	0.3%	1.3%	–
Oc1ccc(CCCC2=NOC(Cc3ccccc3)C2)cc1O (single isomer, unassigned; 27b)	2.1%	-1.3%	–
Oc1ccc(CC2CC(CCCc3ccc(O)c(O)c3)=NO2)cc1 (single isomer, unassigned; 28a)	1.7%	-1.1%	–
Oc1ccc(CC2CC(CCCc3ccc(O)c(O)c3)=NO2)cc1 (single isomer, unassigned; 28b)	1.4%	-0.7%	–
CC1(c2ccccc2)CC(CCc2ccccc2)=NO1 (single isomer, unassigned; 36a)	8.1%	-20%	–
CC1(c2ccccc2)CC(CCc2ccccc2)=NO1 (single isomer, unassigned; 36b)	10.9%	-7.3%	–
CC1(c2ccccc2)CC(CCc2ccccc2O)=NO1 (single isomer, unassigned; 37a)	11.8%	-0.4%	–
CC1(c2ccccc2)CC(CCc2ccccc2O)=NO1 (single isomer, unassigned; 37b)	21.7%	30%	–
CC1(c2ccccc2)CC(CCc2cccc(O)c2)=NO1 (single isomer, unassigned; 38a)	21.6%	0.5%	–
CC1(c2ccccc2)CC(CCc2ccc(O)cc2)=NO1 (single isomer, unassigned; 39b)	18.7%	37.4%	–
Oc1cccc(CCC2=NOC(CCc3ccccc3)C2)c1 (stereo in doubt; 17a)	8.3%	2.6%	–
Oc1ccc(CCC2=NOC(CCc3ccccc3)C2)cc1 (stereo in doubt; 18b)	15.8%	0.8%	–
O=C(CCCc1ccc(O)cc1)CC(O)Cc1ccc(O)cc1 (stereo in doubt; 32b)	2.8%	-1.6%	–
c1ccc(CCCC2=NOC(c3ccccc3)C2)cc1 (stereo in doubt; 43a)	–	-3.1%	–
O=C(CCCc1ccc(O)cc1)CC(O)Cc1ccc(O)cc1 (stereo in doubt; form 1)	87.4%	108%	–
O=C(CCCc1ccc(O)cc1)CC(O)Cc1ccc(O)cc1 (stereo in doubt; form 2)	15.4%	1.8%	–
